Experiments:
[1] = Drug uptake in human MCF7 cells at 5 uM after 3 hrs in presence of 10 nM E2 by DAPI-staining based confocal laser scanning microscopic analysis; details: mcf7, 3 h
Homo sapiens [2] = species on record: Homo sapiens; assay: Selectivity ratio of Kd for recombinant human GST-tagged VDR LBD (156 to 453 residues) to Kd for recombinant human ERalpha LBD (301 to 553 residues)
Method in brief: (§1)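 Ratio of KD values, each from fluorescence polarization of 10 nM FITC-peptide titrated with the respective LBD after 40 min in the dark at 298 K, with the matching ligand in buffer (10 μM 17β-estradiol, progesterone or vitamin D3).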

Homo sapiens [3] = species on record: Homo sapiens; assay: Selectivity ratio of Kd for recombinant human ERbeta LBD (259 to 498 residues) to Kd for recombinant human ERalpha LBD (301 to 553 residues)
Method in brief: as §1

Vitamin D3 receptor = target: T1, Vitamin D3 receptor (Homo sapiens, UniProt P11473); assay: Binding affinity to recombinant human GST-tagged VDR LBD (156 to 453 residues) expressed in Echerichia coli BL21 star (DE3) after 40 mins in presence of vitamin D3 by fluorescence polarization assay
T1 sequence (P11473 whole entry): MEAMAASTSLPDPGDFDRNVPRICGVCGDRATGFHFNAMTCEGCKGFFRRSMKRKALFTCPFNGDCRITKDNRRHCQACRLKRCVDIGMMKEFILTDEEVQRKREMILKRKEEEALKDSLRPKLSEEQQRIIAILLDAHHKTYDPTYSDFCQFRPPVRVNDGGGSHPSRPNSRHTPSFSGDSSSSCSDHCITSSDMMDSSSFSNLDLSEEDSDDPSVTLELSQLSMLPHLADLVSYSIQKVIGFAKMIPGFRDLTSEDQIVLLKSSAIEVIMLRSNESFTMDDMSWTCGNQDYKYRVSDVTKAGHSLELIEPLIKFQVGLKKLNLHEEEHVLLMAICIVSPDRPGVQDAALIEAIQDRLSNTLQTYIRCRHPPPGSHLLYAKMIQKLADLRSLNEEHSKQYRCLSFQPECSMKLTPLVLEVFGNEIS
Method in brief: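 GST-VDR LBD titrated into 10 nM final FITC-labelled peptide in 20 mM Tris-HCl pH 8.0, 150 mM NaCl, 5% glycerol, 1 mM TCEP containing 10 μM vitamin D3. 40 min dark incubation, polarization at 298 K (ex 480/em 535 nm). KD by nonlinear regression.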

Structure (SMILES): CC[C@H](C)[C@@H]1NC(=O)C[C@H](NC(=O)[C@H](CCCNC(=N)N)NC(=O)CCNC(=S)Nc2ccc3c(c2)C(=O)OC32c3ccc(O)cc3Oc3cc(O)ccc32)C(=O)NCC(C(=O)N[C@@H](CCCNC(=N)N)C(=O)NC(CC(C)(C)C)C(=O)NC(CC(C)(C)C)C(=O)N[C@@H](CCC(N)=O)C(N)=O)NC(=O)C(CC(C)(C)C)NC1=O (some centres undefined)
- Drug uptake [1]: Active
- Selectivity ratio (Homo sapiens [2]): > 30
- Selectivity ratio (Homo sapiens [3]): 4.4
- Kd (Vitamin D3 receptor): > 2000 nM

— ChEMBL document CHEMBL4017549, “Structural Basis of Inhibition of ERα-Coactivator Interaction by High-Affinity N-Terminus Isoaspartic Acid Tethered Helical Peptides” (J Med Chem, 2017)
